Most compounds without a hit are left out; they make up all but 3.5% or so of the library.
MrgX1 allo act: allosterically activates human MrgX1 receptor signaling | B-score at 10 µM | AID 588675 | Q96LB2 | MrgX1-HEK293, Fluo-4 calcium flux, FDSS; stronger effect = higher value | 0.63% of 310,000 active;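 active = plate-corrected calcium response at least 3 library SD above typical, normal starting fluorescence, not activating the receptor alone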;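 note: compound read alongside a low EC10 to EC30 dose of BAM8-22 agonist; peak minus trough fluorescence over baseline measured at the second addition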
Target sequence (Q96LB2 whole entry, looked up): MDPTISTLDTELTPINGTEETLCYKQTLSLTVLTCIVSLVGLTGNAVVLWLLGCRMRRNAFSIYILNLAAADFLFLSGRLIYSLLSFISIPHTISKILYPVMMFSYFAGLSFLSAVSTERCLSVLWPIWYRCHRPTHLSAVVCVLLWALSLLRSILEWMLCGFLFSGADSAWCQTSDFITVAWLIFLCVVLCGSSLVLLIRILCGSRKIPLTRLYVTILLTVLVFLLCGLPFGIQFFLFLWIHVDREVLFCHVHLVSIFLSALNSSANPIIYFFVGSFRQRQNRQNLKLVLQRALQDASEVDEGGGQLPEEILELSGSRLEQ
RGS4 act: potentiators or activators of RGS4 | 0.92% of 310,000 active | AID 463111 | B-score at 10 µM | HEK293 M3R/inducible RGS4, carbachol calcium flux Fluo4; stronger effect = lower value;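 active = B-score of the integrated calcium signal more than 4 SD below the library mean, with starting fluorescence not abnormally high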;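 note: negative B-score means reduced calcium response which marks RGS4 activation or potentiation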
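Test system: HEK293 cells with stable M3R and inducible RGS4; also added: carbachol at ECmax as muscarinic agonist stimulus; schedule: dye loading 30 min 37 °C, buffer rest 30 min RT; technique: kinetic calcium fluorescence imaging with Fluo4-AM dye, 2 µM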
RGS4 inh: human RGS4 inhibition. P49798. HEK293 M3R/RGS4 inducible, Fluo-4 calcium flux; stronger effect = higher value; triggered by carbachol at its EC20. B-score at 10 µM. 0.45% of 310,000 active. AID 463165;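 active = B-score, a plate-corrected calcium signal, over three deviations above library mean, with baseline fluorescence within five deviations of library mean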;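 note: RGS4 expression induced by doxycycline in cells with stable M3 receptor; B-score is computed from the integrated fluorescence ratio over baseline after carbachol; higher B-score means a larger calcium signal and so more RGS4 inhibition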
Target sequence (P49798 whole entry, looked up): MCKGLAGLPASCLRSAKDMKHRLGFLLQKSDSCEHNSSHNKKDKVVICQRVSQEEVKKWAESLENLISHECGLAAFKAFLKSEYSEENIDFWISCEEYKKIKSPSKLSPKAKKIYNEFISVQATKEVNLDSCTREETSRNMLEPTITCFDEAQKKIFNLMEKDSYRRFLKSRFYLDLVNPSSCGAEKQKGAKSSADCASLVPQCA
MrgX1 antagonist: blocks BAM8-22 activation of human MrgX1 receptor. Q96LB2. MRGX1-HEK293 calcium flux, Fluo-4, BAM8-22 antagonism; stronger effect = lower value. B-score at 10 µM. 1.3% of 310,000 active. AID 588676;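 active = calcium-response B-score plate-corrected more than 3 library SD below zero, starting fluorescence within 5 deviations, no agonist response on first addition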;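 note: peak minus trough fluorescence over baseline after final BAM8-22 challenge near maximal dose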
MrgX1 ag: activates human MrgX1 receptor signaling. Q96LB2. MrgX1-HEK293 cells, Fluo-4 calcium fluorescence, agonist mode; stronger effect = higher value. B-score at 10 µM. 0.44% of 310,000 active. AID 588627;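 active = calcium response B-score plate-corrected fluorescence ratio at least 3 library SD, with starting fluorescence B-score inside 5 SD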
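System – MrgX1-expressing HEK293 cells · Incubation – cells plated overnight, dye loaded 0.5 h 37 °C, 0.5 h room temperature · Technique – kinetic Fluo-4 NW fluorescence of intracellular calcium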
RGS4 inh valid: RGS4 inhibitor validation; shares compounds with RGS4 inh; HEK293 M3R/RGS4, carbachol calcium Fluo-4 fluorescence; carbachol added at its EC20; 0 = buffer wells, 100 = carbachol control; calcium response, % at 10 µM; 65% of 1,700 active;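 active = duplicate-averaged calcium response above the buffer-only control mean plus 5 SD of those controls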;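 note: integrated fluorescence ratio F max minus min over baseline F0; higher response in RGS4-induced cells means RGS4 inhibition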
RGS4 uninduced: non-induced cell nonspecific activity of RGS4 inhibitors. shares compounds with RGS4 inh. HEK293 M3R non-induced, carbachol calcium Fluo-4; submaximal (EC20) carbachol stimulus; buffer wells 0%, carbachol control wells 100%. activity (percent), % at 10 µM. 20% of 1,900 active; call rule not given here;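 note: RGS4 induction absent so cells express M3R without RGS4; higher means more calcium signal and flags a non-specific hit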
M3R basal Ca ctr: second RGS4 inhibitor counter-screen in uninduced cells lacking carbachol. HEK293 M3R/RGS4 non-induced, Fluo-4 calcium, no carbachol; normalised: buffer wells 0%, carbachol wells 100%. calcium response (agonist-mode artifact), % at 10 µM. shares compounds with RGS4 inh. 22% of 1,900 active;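 active = duplicate-averaged calcium rise in uninduced cells above buffer wells' mean plus 5 SD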
The depositor's hits bear a star; i = inactive; x = no result shown.

SMILES | MrgX1 allo act | RGS4 act | RGS4 inh | MrgX1 antagonist | MrgX1 ag | RGS4 inh valid | RGS4 uninduced | M3R basal Ca ctr
CCOC(=O)c1c(C)[nH]c(C(=O)CN2C(=O)NC(C)(c3ccc(C)cc3)C2=O)c1C (stereo unspecified) | i | i | i | i | i | i | i | 7.5%*
COc1cccc(-c2ccc3nnc(SCC(=O)Nc4ccc(NC(C)=O)cc4)n3n2)c1 | i | i | i | i | i | x | x | x
CCOc1ccc(-c2csc(NC(=O)c3ccco3)n2)cc1 | i | i | 5* | i | i | 5.0%* | i | i
CC(=O)c1c[nH]c(C(=O)NCc2ccccc2Cl)c1 | i | i | 5.2* | i | i | i | i | i
COc1cccc(N2CC(C(=O)Nc3nnc(SCc4cccnc4)s3)CC2=O)c1 (stereo unspecified) | i | i | i | i | i | x | x | x
Cn1c(=O)c2c(nc(CN3CCc4ccccc4C3)n2CCCO)n(C)c1=O | i | i | i | i | i | x | x | x
COC(=O)c1cccc(NC(=O)c2ccc3c(c2)C(=O)N(Cc2cccnc2)C3=O)c1 | i | i | i | i | i | x | x | x
Cc1ccc(C(=O)Nc2cccc(NC(=O)c3cccs3)c2)c(C)c1 | i | i | i | i | i | x | x | x
NC(=O)C1CCN(C(=O)COc2ccc(Nc3ccccc3)cc2)CC1 | i | i | i | i | i | x | x | x
Cc1ccc(OC(C)C(=O)Nc2ccccc2C(=O)N2CCN(C)CC2)cc1 (stereo unspecified) | i | i | i | i | i | x | x | x
O=C(NCCCn1ccnc1)c1ccc(OCC(F)(F)F)cc1 | i | i | i | i | i | x | x | x
C=CCNC(=O)c1ccc(N(Cc2ccc(Cl)cc2)S(C)(=O)=O)cc1 | i | i | i | i | i | x | x | x
CN(C)c1oc(-c2ccccc2[N+](=O)[O-])nc1C#N | i | i | 11* | i | i | 5.0%* | i | i
CCOc1ccc(-c2c(C(=O)N/N=C/c3cccc(Br)c3)nnn2-c2nonc2N)cc1 | i | i | i | i | i | i | i | 8.0%*
Cc1cc(C)n(-c2cc(C(C)(C)C)nc3c(-c4ccccc4)cnn23)n1 | i | i | i | i | i | x | 32%* | i
O=C1/C(=C/c2cccc(Br)c2)SC(=S)N1CCC(=O)N(CCO)c1ccccc1 | i | i | 5.3* | i | i | 16%* | 34%* | i
COc1cc(C(=O)NCC(=O)OCc2ccccc2Cl)cc(OC)c1OC | i | i | i | i | i | x | x | x
CCCS(=O)(=O)c1nc(S(=O)(=O)c2ccc(C)cc2)c(N2CCCC(C)C2)s1 (stereo unspecified) | i | i | i | i | i | x | x | x
O=c1cc(N=Nc2ccc(Cl)cc2)[nH]c(=O)[nH]1 | i | i | 17* | i | i | 22%* | i | i
CSCc1ccc(C(=O)NCc2ccccc2)cc1 | i | i | i | i | i | x | x | x
Cc1ccc(C2=NS(=O)(=O)N(C)C(C(=O)NC(C)c3ccccc3)=C2)cc1 (stereo unspecified) | i | i | i | i | i | x | x | x
COC(=O)c1c(NC(=O)CC2SC(N)=NC2=O)sc2c1CCC(C(C)(C)C)C2 (stereo unspecified) | i | i | 12* | i | i | 43%* | i | i
C/C(=N\NC(=O)c1c(Cl)cnn1C)c1ccc(NC(=O)c2ccncc2)cc1 | i | i | 9.6* | i | i | i | i | i
CN(C)/N=C/C=C1\CC/C(=C\c2ccc(F)c(F)c2)C1=O | i | i | i | i | i | x | i | 16%*
O=C(COC(=O)c1ccc(-c2ccc([N+](=O)[O-])cc2)o1)NC(=O)NC12CC3CC(CC(C3)C1)C2 | i | i | i | i | i | x | x | x
SMILES | MrgX1 allo act | RGS4 act | RGS4 inh | MrgX1 antagonist | MrgX1 ag | RGS4 inh valid | RGS4 uninduced | M3R basal Ca ctr
O=C(Nc1ccc2c(c1)CCC2)Nc1ccc(F)cc1F | i | i | i | i | i | x | x | x
O=C(Nc1ccc(Cl)cc1)N1CCOC12CCCCC2 | i | i | i | i | i | x | x | x
CCOC(=O)c1sc(N2C(=O)C(O)=C(C(=O)c3ccco3)C2c2cccc([N+](=O)[O-])c2)nc1C (stereo unspecified) | i | i | i | i | i | i | i | i
Cc1cc(NC(=O)C(C)Sc2nc(-c3ccccc3)cc(=O)[nH]2)no1 (stereo unspecified) | i | i | i | i | i | x | x | x
Cc1ccccc1CN1CCC(n2nccc2NC(=O)c2ccc3c(c2)OCO3)CC1 | i | i | i | i | i | x | x | x
CCn1c2ccccc2c2cc(NC(=O)CSc3nnc(-c4ccc(OC)cc4)n3N)ccc21 | i | i | 5.3* | i | i | 10%* | i | i
COC(=O)CSc1[nH]c2ccc(F)cc2c1[N+](=O)[O-] | i | i | 19* | i | i | 34%* | i | i
NCCNC(=O)Cn1c(=O)c2c3c(sc2n(Cc2ccccc2)c1=O)CCCC3 | i | i | i | i | i | x | x | x
COc1ccc(-n2nc(C(=O)NCC(=O)N3CCN(Cc4ccccc4)CC3)c3ccccc3c2=O)c(OC)c1 | i | i | i | i | i | x | x | x
CC(C(=O)c1ccc(Br)cc1)[n+]1cccc2ccccc21 (stereo unspecified) | i | i | i | i | i | x | x | x
COC(=O)C1=NN(C(=O)c2ccccc2)C(C)(O)C1 (stereo unspecified) | i | i | i | i | i | x | x | x
CCCCCn1nc(C(=O)OCC(=O)c2c(N)n(C)c(=O)n(C)c2=O)c2ccccc2c1=O | i | i | i | i | i | x | x | x
Cc1onc(-c2ccccc2)c1C(=O)N/N=C/C=C/c1ccccc1 | i | i | i | i | i | x | x | x
